The source of these data is publication PMC3149718 (Molecular and cellular biochemistry, 2011).

The target in experiment [1] is T1, 89-residue L-CPTI C-terminal peptide, W391A mutant (Rattus norvegicus, UniProt P32198, W391A).
T1 sequence (P32198 381-469 W391A): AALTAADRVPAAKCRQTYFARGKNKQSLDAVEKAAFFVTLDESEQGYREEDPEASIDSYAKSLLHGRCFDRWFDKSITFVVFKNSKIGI
In words: Direct binding of fluorescent cis-parinaroyl-CoA.

Experiment [2] concerns the target T2, 89-residue L-CPTI C-terminal peptide, W452A mutant (Rattus norvegicus, UniProt P32198, W452A).
T2 sequence (P32198 381-469 W452A): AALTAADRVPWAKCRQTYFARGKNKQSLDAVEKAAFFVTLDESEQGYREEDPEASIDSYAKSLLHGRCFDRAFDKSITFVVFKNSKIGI
The experiment is described as follows: Direct binding of fluorescent cis-parinaroyl-CoA.

Experiment [3] deals with T3, 89-residue L-CPTI C-terminal peptide, wild-type (WT) (Rattus norvegicus, UniProt P32198).
T3 sequence (P32198 381-469): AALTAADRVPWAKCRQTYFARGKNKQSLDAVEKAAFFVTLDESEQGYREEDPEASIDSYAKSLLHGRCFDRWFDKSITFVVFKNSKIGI
The experiment is described as follows: FRET from CPTI aromatic amino acids to bound cis-parinaroyl-CoA. It counts as binding. Summed up:
(§1)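 Peptide (0.1 µM in PBS, pH 7.4) was titrated with cis-parinaroyl-CoA at 24°C (0–1000 nM in methods; 0–250 nM in legend), with excitation at 280 nm and a 300–450 nm scan. Spectra were background-corrected and each averaged from 5 replicates. […] Distance was obtained by the Förster equation. Values are mean ± SE, n=5.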

Experiment [4] has as its target T1, 89-residue L-CPTI C-terminal peptide, W391A mutant. Described as above. It counts as binding. Summed up: as §1
Experiment [5] has as its target T2, 89-residue L-CPTI C-terminal peptide, W452A mutant. Described as above. It counts as binding. Summed up: as §1
Experiment [6] deals with T3, 89-residue L-CPTI C-terminal peptide, wild-type (WT). In words: Displacement of bound cis-parinaroyl-CoA by palmitoyl-CoA. It counts as binding. Particulars: palmitoyl-CoA 0–150nM. Summed up: (§2)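 Purified 89-residue peptide (0.1 µM in PBS, pH 7.4) was preincubated with 50 nM cis-parinaroyl-CoA for 5 min at 24°C. It was then titrated with palmitoyl-CoA (0–150 nM stated for WT). Excitation was 310 nm and emission was read at 426 nm. Displacement was taken from the fall in fluorescence and plotted as percent change, and Ki was then calculated.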

Experiment [7] addresses T1, 89-residue L-CPTI C-terminal peptide, W391A mutant. The description is as above. It counts as binding. To be noted: mutant peptides (W391A), range given for both mutants. The method, boiled down: as §2
The target of experiment [8] is T2, 89-residue L-CPTI C-terminal peptide, W452A mutant. The description is as above. To be noted: mutant peptides (W452A), range given for both mutants. It counts as binding. Summed up:
as §2

Experiment [9] addresses T1, 89-residue L-CPTI C-terminal peptide, W391A mutant. The experiment is described as follows: Quenching of intrinsic aromatic amino acid fluorescence by palmitoyl-CoA. It counts as binding. Particulars: read-out: Quenching Kd, quenching of aromatic amino acid fluorescence of 0.1 µM W391A peptide.
Experiment [10] deals with T2, 89-residue L-CPTI C-terminal peptide, W452A mutant. Described as above. Particulars: read-out: Quenching Kd, quenching of aromatic amino acid fluorescence of 0.1 µM W452A peptide. It counts as binding.
The target of experiment [11] is T4, Cy3-labeled CPTI WT 89-residue peptide (Rattus norvegicus, UniProt P32198).
T4 sequence (P32198 381-469): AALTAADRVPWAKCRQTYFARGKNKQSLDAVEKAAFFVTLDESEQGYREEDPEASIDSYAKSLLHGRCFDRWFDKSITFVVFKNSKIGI
The experiment is described as follows: FRET between Cy3-labeled CPTI peptide and Cy5-labeled LCFA-CoA binding proteins. Particulars: donor Cy3-CPTI WT, Cy5-labeled acceptor protein.

The target of experiment [12] is T5, Cy3-labeled W391A 89-residue CPTI peptide (Rattus norvegicus, UniProt P32198, W391A).
T5 sequence (P32198 381-469 W391A): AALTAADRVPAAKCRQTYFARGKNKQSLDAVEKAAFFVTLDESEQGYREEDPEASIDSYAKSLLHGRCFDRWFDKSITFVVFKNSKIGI
The experiment is described as above. To be noted: donor Cy3-W391A, Cy5-labeled acceptor protein.

For experiment [13], the target named is T6, Cy3-labeled W452A 89-residue CPTI peptide (Rattus norvegicus, UniProt P32198, W452A).
T6 sequence (P32198 381-469 W452A): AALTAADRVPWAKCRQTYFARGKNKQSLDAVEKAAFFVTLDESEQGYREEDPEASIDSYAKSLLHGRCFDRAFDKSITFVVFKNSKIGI
The description is as above. To be noted: donor Cy3-W452A, Cy5-labeled acceptor protein.

For experiment [14], the target named is T7, wild-type CPTI in mitochondria from yeast (Rattus norvegicus, UniProt P32198).
T7 sequence (P32198 1-773): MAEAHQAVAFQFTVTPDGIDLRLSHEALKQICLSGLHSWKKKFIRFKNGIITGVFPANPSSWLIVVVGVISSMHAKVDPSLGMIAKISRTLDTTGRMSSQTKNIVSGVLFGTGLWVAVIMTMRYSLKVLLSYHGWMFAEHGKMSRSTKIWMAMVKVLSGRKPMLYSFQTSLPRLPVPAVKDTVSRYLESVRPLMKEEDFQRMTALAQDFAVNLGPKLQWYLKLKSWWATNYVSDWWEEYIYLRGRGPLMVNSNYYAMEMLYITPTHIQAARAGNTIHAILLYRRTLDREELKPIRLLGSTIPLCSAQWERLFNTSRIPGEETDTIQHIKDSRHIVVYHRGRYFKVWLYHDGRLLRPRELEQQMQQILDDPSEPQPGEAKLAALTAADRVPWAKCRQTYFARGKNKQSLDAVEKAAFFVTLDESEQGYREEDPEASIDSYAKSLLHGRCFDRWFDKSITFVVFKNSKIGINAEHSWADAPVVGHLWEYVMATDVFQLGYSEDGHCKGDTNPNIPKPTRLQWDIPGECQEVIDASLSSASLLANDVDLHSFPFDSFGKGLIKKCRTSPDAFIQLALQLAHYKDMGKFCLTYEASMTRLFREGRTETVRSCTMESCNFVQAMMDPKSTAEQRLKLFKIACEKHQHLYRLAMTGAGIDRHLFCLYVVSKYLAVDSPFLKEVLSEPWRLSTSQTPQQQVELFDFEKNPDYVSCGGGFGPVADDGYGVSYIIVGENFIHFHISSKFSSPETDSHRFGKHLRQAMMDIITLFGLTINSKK
In words: CPTI activity assay. It counts as biochemical. Summed up: (§3)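 Mitochondria isolated from yeast strains expressing wild-type or mutant CPTI were assayed by forward exchange with L-[methyl-3H]carnitine at a fixed 1.0 mM carnitine, using 150 µg mitochondrial protein. […] Incubation was 5 min at 30°C and was stopped with 6% perchloric acid. Values are mean ± SE.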

Experiment [15] has as its target T8, W391A mutant CPTI in mitochondria from yeast (Rattus norvegicus, UniProt P32198, W391A).
T8 sequence (P32198 1-773 W391A): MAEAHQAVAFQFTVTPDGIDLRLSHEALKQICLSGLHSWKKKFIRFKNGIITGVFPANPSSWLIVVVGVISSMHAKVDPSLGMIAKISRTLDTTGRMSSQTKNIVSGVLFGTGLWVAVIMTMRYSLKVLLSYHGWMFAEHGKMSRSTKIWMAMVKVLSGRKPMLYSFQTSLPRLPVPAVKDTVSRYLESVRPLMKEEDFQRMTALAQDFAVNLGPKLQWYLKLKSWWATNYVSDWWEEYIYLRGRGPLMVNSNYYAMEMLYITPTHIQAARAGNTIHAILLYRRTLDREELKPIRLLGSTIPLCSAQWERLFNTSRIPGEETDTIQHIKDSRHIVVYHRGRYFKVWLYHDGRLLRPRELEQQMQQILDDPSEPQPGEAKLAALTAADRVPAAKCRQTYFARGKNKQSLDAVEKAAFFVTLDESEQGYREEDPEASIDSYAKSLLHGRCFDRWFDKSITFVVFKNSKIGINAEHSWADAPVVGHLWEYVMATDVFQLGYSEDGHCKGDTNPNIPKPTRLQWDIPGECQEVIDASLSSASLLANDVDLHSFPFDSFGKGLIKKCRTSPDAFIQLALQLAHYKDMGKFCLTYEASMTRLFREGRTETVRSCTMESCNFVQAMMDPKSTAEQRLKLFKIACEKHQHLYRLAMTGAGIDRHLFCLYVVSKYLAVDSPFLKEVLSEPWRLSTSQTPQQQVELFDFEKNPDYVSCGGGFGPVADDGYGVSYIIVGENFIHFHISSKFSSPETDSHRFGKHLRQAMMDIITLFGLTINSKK
The experiment is described as follows: CPTI activity assay. It counts as biochemical. The method, boiled down:
as §3

In experiment [16] the target is T9, W452A mutant CPTI in mitochondria from yeast (Rattus norvegicus, UniProt P32198, W452A).
T9 sequence (P32198 1-773 W452A): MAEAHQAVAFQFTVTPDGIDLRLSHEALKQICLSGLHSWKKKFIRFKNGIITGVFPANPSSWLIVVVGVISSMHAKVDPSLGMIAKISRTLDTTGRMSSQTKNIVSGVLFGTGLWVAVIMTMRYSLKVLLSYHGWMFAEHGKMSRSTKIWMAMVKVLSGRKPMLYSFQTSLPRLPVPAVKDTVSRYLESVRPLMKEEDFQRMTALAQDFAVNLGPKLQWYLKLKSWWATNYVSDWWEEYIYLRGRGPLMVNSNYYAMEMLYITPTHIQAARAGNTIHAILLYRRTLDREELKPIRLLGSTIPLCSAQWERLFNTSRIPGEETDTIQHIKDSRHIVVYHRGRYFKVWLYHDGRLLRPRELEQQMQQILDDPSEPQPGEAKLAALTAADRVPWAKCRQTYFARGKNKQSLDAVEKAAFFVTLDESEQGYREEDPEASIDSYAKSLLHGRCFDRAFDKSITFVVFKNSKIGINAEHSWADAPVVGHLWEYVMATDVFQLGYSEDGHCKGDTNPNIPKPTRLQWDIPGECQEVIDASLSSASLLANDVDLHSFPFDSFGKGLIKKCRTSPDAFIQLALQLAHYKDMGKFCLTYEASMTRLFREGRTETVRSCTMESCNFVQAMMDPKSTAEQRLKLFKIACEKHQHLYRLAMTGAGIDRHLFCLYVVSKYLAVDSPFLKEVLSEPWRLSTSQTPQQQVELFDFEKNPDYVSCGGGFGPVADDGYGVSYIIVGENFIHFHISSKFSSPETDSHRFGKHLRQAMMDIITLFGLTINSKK
The experiment is described as follows: CPTI activity assay. It counts as biochemical. Summed up:
as §3

[17] abbreviates: donor protein 15uM, palmitoyl-CoA to protein molar ratio 7.41.
The mark [18] stands for this setting: donor protein 30uM, palmitoyl-CoA to protein molar ratio 3.70.
[19] abbreviates: donor protein 60uM, palmitoyl-CoA to protein molar ratio 1.85.

Take `CC/C=C/C=C\C=C/C=C/CCCCCCCC(=O)SCCNC(=O)CCNC(=O)[C@H](O)C(C)(C)COP(=O)(O)OP(=O)(O)OC[C@H]1O[C@@H](n2cnc3c(N)ncnc32)[C@H](O)[C@@H]1OP(=O)(O)O` (relative stereo) [cis-parinaroyl-CoA]: the “binding affinity weaker than WT” value was 5–7 fold in experiment [1] (mutant (W391A) versus WT, range given for both mutants) and 5–7 fold in experiment [2] (mutant (W452A) versus WT, range given for both mutants). For the same molecule, the Kd is 52 ± 8 nM in experiment [1] (read-out: Cpn-CoA Kd, W391A peptide 0.1 µM, PBS pH 7.4, 24°C, direct fluorescence); 67 ± 10 nM in experiment [2] (read-out: Cpn-CoA Kd, W452A peptide 0.1 µM, PBS pH 7.4, 24°C, direct fluorescence); 35 ± 10 nM in experiment [3] (read-out: Donor Emission Kd, from decrease in donor (CPTI WT) fluorescence); 88 ± 9 nM in experiment [4] (read-out: Donor Emission Kd, from decrease in donor (W391A) fluorescence); 51 ± 5 nM in experiment [5] (read-out: Donor Emission Kd, from decrease in donor (W452A) fluorescence). The “intermolecular distance determined from the increased acceptor fluorescence” value in experiment [3] (CPTI WT, acceptor (cis-parinaroyl-CoA) fluorescence) is given as 38±1 Å. Besides, the “Donor Emission R (intermolecular distance)” value in experiment [3] (from donor (CPTI WT) quenching, Förster equation) is reported as 28 ± 1 Å; in [4] (from donor (W391A) quenching), 23.9 ± 0.6 Å; in experiment [5] (from donor (W452A) quenching) it was 24.3 ± 0.6 Å.
As to `CCCCCCCCCCCCCCCC(=O)SCCNC(=O)CCNC(=O)[C@H](O)C(C)(C)COP(=O)(O)OP(=O)(O)OC[C@H]1O[C@@H](n2cnc3c(N)ncnc32)[C@H](O)[C@@H]1OP(=O)(O)O` [palmitoyl-CoA], the “displacement of cis-parinaroyl-CoA” value in experiment [6] is “approximately 70%”. In addition, the cis-parinaroyl-CoA displacement in [7] and in experiment [8] was 50–60% throughout. Further, the dissociation constant Kd in experiment [9] amounted to 9 ± 1 nM; in [10] it was 16 ± 2 nM.

B1: L-FABP: Mouse recombinant liver fatty acid binding protein, delipidated (protein)
chain: MNFSGKYQLQSQENFEPFMKAIGLPEDLIQKGKDIKGVSEIVHEGKKIKLTITYGPKVVRNEFTLGEECELETMTGEKVKAVVKLEGDNKMVTTFKGIKSVTELNGDTITNTMTLGDIVYKRVSKRI
modifications: Cy5 dye, approximately 1 dye per protein molecule (in the FRET assay only; unlabelled in circular dichroism)
Turning to B1, the “Sensitized Emission R (intermolecular distance)” value amounted to 56 ± 3 Å in [11], 50 ± 2 Å in experiment [12] and 82 ± 1 Å in experiment [13]. Further, the “CPTI activity, WT” value came to 39.3 ± 2.5 nmol/min/mg in [14] (setting [17]), 37.6 ± 0.1 nmol/min/mg in experiment [14] (setting [18]) and 34.0 ± 0.1 nmol/min/mg in experiment [14] (setting [19]). The “CPTI activity, W391A” value in experiment [15] (setting [17]) was found to be 4.2 ± 0.1 nmol/min/mg; in experiment [15] (setting [18]) it was 5.9 ± 0.1 nmol/min/mg; in experiment [15] (setting [19]), 7.4 ± 0.1 nmol/min/mg. Further, the “CPTI activity, W452A” value in experiment [16] (setting [17]) amounted to 0.9 ± 0.2 nmol/min/mg; in [16] (setting [18]) it was 1.1 ± 0.1 nmol/min/mg; in experiment [16] (setting [19]) it was 1.6 ± 0.1 nmol/min/mg.

One may read the Kd as the concentration at which binding is half-saturated.
